High-throughput results: PubChem BioAssay, several laboratories
XBP1 UPR activ: activators of adaptive XBP1 UPR arm, primary screen, cell-based, CHO-XBP1 luciferase reporter, luminescence, uHTS | IRE1-XBP1 UPR activation; percent of tunicamycin response, DMSO as zero | activation, % at 20 µM | hit rate 0.33% among 330,000 | AID 463104, 2010;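 active = versus positive control, 20 µM dose yields 30% or more activation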
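Assay system: CHO-XBP1 luciferase reporter cells; Schedule: 6 h treatment, 37 °C; Detection: glow luminescence from Steady-Glo reagent; Benchmarks: high control tunicamycin 10 µg/mL final, low control DMSO vehicle only.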
TLR4-MyD88 BLA: inhibitors of TLR4-MyD88 association in cells, primary screen, cell-based, HeLa CL3-4, BLA complementation, FRET ratio. HeLa CL3-4 TLR4/MyD88 BLA complementation. hit rate 0.18% among 200,000. inhibition, % at 8.4 µM. Toll-like receptor 4 (Homo sapiens) + Myeloid differentiation primary response protein …; in the data active = inhibition above about 25%
NOD2 RIPK2 PPI: NOD2-RIPK2 binding disruptors in cells, primary screen, fluorescence, CHO cells, BLA complementation; inhibition, % at 4.98 µM; Receptor-interacting serine/threonine-protein kinase 2 (Homo sapiens), O43353; CCF4 ratio; hit rate 0.38% among 360,000; AID 624267, 2012; in the data active = inhibition above about 21%
CHOP inhibitor: inhibitors of CHOP promoter induction, primary screen, cell-based, unfolded protein response, luciferase reporter | CHO-K1 CHOP-promoter luciferase, tunicamycin-induced, 15-18 h | hit rate 3.8% among 220,000 | inhibition, % at 10 µM;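 active = compounds that reduced the stress-induced luciferase reporter signal by more than about 70% of percent inhibition, limit read from the data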
CHOP UPR activ: activators of apoptotic CHOP UPR arm, primary screen, cell-based, CHO-CHOP luciferase reporter, luminescence, uHTS; UPR activation; percent of tunicamycin response over DMSO baseline; activation, % at 10 µM; hit rate 0.34% among 330,000; AID 449763, 2010;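 active = at 10 µM dose, activation of 40% or more, normalized to positive control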
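Test system: CHO-CHOP cells, stable luciferase reporter of PERK-eIF2a-CHOP signalling | Quantity: 500 CHO-CHOP cells per well | Buffer or medium: F12 plus 10% serum | Compound dosing: 10 µM single point, 0.5% DMSO | Schedule: 6 h compound treatment, 37 °C | Signal: Luciferase luminescence | Control set: Tunicamycin high control, DMSO low control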
TLR9-MyD88 block: inhibitors of TLR9-MyD88 association in cells, primary screen, cell-based, CHO, BLA complementation, fluorescence; Toll-like receptor 9 (Homo sapiens) + Myeloid differentiation primary response protein …; CCF4 FRET ratio; inhibition, % at 4.98 µM; hit rate 0.21% among 340,000; AID 504734, 2011;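 active = inhibition above the mean over all tested compounds plus 3 SD, cut at about 21% in these data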
Each line names hits and unclear results; the compound was inactive in the other large screens. This is one part of a sample in which hits are shown more often than they occur.

CCOC(=O)c1c(C)n(C)c2cc(-c3ccc(C)cc3)c(O)cc12	CHOP inhibitor 81
COC(=O)c1cc(OC)c(OC)cc1NC(=O)CSc1ccccc1	none
CCOC(=O)C(C(=O)OCC)c1cc(Br)c2noc3c2c1C(=O)c1ccccc1-3	CHOP inhibitor 110
Cc1nn(C)cc1C(=O)Nc1cc(Oc2ccc(Cl)cc2)cc([N+](=O)[O-])c1	CHOP inhibitor 82
CCn1c(C)cc2c(c1=O)C(c1ccccc1)C(C(=O)OC)=C(N)O2 (stereo not drawn)	none
N#CC1=C(N)N(c2ncn[nH]2)C2=C(C(=O)CCC2)C1c1ccc(F)cc1 (stereo not drawn)	none
COc1ccc(Nc2nc(N3CCCCC3)c3ccccc3n2)cc1	CHOP inhibitor 82
Oc1ccc(/C=N/N=C(c2ccccc2)c2ccccc2)c(O)c1O	CHOP inhibitor 70.2 (no result: XBP1 UPR activ, CHOP UPR activ)
CCc1ccccc1NCC(=O)Nc1ccc(Cl)c(C(F)(F)F)c1	CHOP inhibitor 79
COc1ccc2oc(C(=O)OC/C(O)=C(\C#N)c3nc4ccccc4[nH]3)c(C)c2c1	CHOP inhibitor 95 (no result: TLR4-MyD88 BLA)
CCOC(=O)c1cnc2ccc(OC)cc2c1NCc1ccccc1	none
CS(=O)(=O)N1N=C(c2cccs2)CC1c1ccco1 (stereo not drawn)	none
COC(=O)C1=C(C)N=c2s/c(=C3\C(=O)Nc4ccccc43)c(=O)n2C1c1ccccc1 (stereo not drawn)	CHOP inhibitor 79 (no result: NOD2 RIPK2 PPI, TLR9-MyD88 block)
O=C(Nc1ccccc1Cc1ccccc1)c1ccccc1NS(=O)(=O)c1ccc(Cl)s1	CHOP inhibitor 71
O=C(CCNC(=O)Cn1ccc2ccccc2c1=O)NCc1ccccn1	none
CCc1cc2cc3c(cc2nc1SCC(=O)Nc1c[nH]c(=O)[nH]c1=O)OCO3	none (no result: TLR4-MyD88 BLA, CHOP inhibitor)
CCCC1=C(C(=O)OCC)C(c2ccc(OC)c(C)c2OC)C(C#N)=C(N)O1 (stereo not drawn)	CHOP inhibitor 72
CCCC(=O)NC(Nc1ccccc1F)C(Cl)(Cl)Cl (stereo not drawn)	none (no result: NOD2 RIPK2 PPI, TLR9-MyD88 block)
CCOC(=O)c1sc2nc(-c3ccco3)c3c(c2c1N)CC(C)(C)OC3	none (no result: TLR4-MyD88 BLA, CHOP inhibitor)
O=C(OCC(=O)N1CCN(c2ccccc2)CC1)c1cc(Br)ccc1Cl	none (no result: TLR4-MyD88 BLA, CHOP inhibitor)
CCCOc1ccc(NC(=O)CC2C(=O)N(CC)C(=S)N2CCNC(C)=O)cc1 (stereo not drawn)	none
Cc1ccccc1Cn1c(=N)n(CC(=O)c2ccc([N+](=O)[O-])cc2)c2ccccc21	CHOP inhibitor 84 (no result: XBP1 UPR activ, CHOP UPR activ)
CCOc1ccc(-c2nnn(CC(=O)NCCc3c[nH]c4ccccc34)n2)cc1	none
CSCCC(NS(=O)(=O)c1ccccc1F)C(=O)NC(C)c1ccccc1 (stereo not drawn)	none
Cc1[nH]c2ccccc2c1N=Nc1ccc(F)cc1	CHOP inhibitor 90
N#C/C(=C\c1ccc(O)c(O)c1)C(=O)NCCCc1ccccc1	CHOP UPR activ 151
Cc1ccc(CCN2CC(C(=O)NC3CCCCC3)CC2=O)cc1 (stereo not drawn)	none (no result: TLR4-MyD88 BLA, CHOP inhibitor)
COc1ccc2cc(C[C@@H]3CC[C@@H](CO)O3)ccc2c1	none (no result: TLR4-MyD88 BLA, CHOP inhibitor)
N#Cc1ccc(NC(=O)Nc2ccc(Cl)cc2)cc1	CHOP inhibitor 78
O=S(=O)(NCC(c1ccccc1)N1CCC(O)CC1)c1ccc(Cl)cc1 (stereo not drawn)	none (no result: TLR4-MyD88 BLA, CHOP inhibitor)
COc1cc(/C=C2\SC(=S)N(c3cccnc3)C2=O)ccc1O	CHOP inhibitor 90.3 (no result: TLR4-MyD88 BLA)
COc1cccc(C(C(=O)NC2CCCC2)N(C(=O)c2ccco2)c2ccccc2)c1OC (stereo not drawn)	none (no result: TLR4-MyD88 BLA, CHOP inhibitor)
CC12CCC(C/C1=N/NC(=O)Nc1ccccc1)C2(C)C (stereo not drawn)	CHOP inhibitor 89.6
COCCNS(=O)(=O)c1ccc(OCC(=O)OC)c(Cl)c1	CHOP inhibitor 92
O=C(CSc1nc2ccccc2[nH]1)Nc1nc(-c2ccc(Br)cc2)cs1	CHOP inhibitor 77
Cc1cc(C)n(-c2nc(NCC3CCCO3)c3c4c(sc3n2)COC(C)(C)C4)n1 (stereo not drawn)	CHOP inhibitor 95 (no result: NOD2 RIPK2 PPI, TLR9-MyD88 block)
CC(C)CCNc1nc(-c2ccco2)c2c(c1C#N)CCCC2	none
Cc1ccc2[nH]c(=O)c(CNS(=O)(=O)c3ccccc3)c(-c3ccccc3)c2c1	CHOP inhibitor 87
Clc1ccc(OCc2nn3c(C4CCCCC4)nnc3s2)c(Cl)c1	CHOP inhibitor 87
CC1CCN(C(=O)c2ccc(N(C)S(C)(=O)=O)cc2)CC1	none
Cc1cccc(-n2ncc3c(N4CCC(C)CC4)ncnc32)c1	CHOP inhibitor 73
CCCn1c(=O)n(C)c(=O)c2c(SCC(=O)NC34CC5CC(CC(C5)C3)C4)nc(CC(C)C)nc21	none
O=C/C(=C\Nc1ccc(Br)cc1)c1nc2ccccc2o1	CHOP inhibitor 74.5
O=C(NNC(=O)c1ccccc1Br)c1ccc(SCC2CCCO2)c([N+](=O)[O-])c1 (stereo not drawn)	none
CCOC(=O)C1C(=O)NC(SCC(=O)OC)=C(C#N)C1c1ccccc1OCC (stereo not drawn)	none
CCOC(=O)c1c(NC(=O)COc2cccc3c2CCN(CC)C3=O)sc2c1CCC2	CHOP inhibitor 78
COc1ccc(Oc2ccc(/C=C/C(=O)c3ccc(O)cc3)cc2[N+](=O)[O-])cc1	CHOP inhibitor 86
COC(=O)C1=CN(c2ccccc2OC)C(N)=C(C#N)C1c1cccc([N+](=O)[O-])c1 (stereo not drawn)	none (no result: XBP1 UPR activ, TLR4-MyD88 BLA, CHOP inhibitor, CHOP UPR activ, TLR9-MyD88 block)
Cc1ccc(N(CC(=O)NCc2ccc3c(c2)OCO3)C(=O)CCC(=O)Nc2ccccn2)cc1	none (no result: TLR4-MyD88 BLA, CHOP inhibitor)
CCCn1c(NC(=O)c2ccc(Br)cc2)nc2ccccc21	CHOP inhibitor 83
COc1cc(/C=C/C(=O)NC(C)C2CC3CCC2C3)cc(OC)c1OC (stereo not drawn)	none (no result: TLR4-MyD88 BLA, CHOP inhibitor)
CCc1cccc2c1NC1(CCCC1)CC2C (stereo not drawn)	CHOP inhibitor 91 (no result: TLR4-MyD88 BLA)
C=CCn1c(C)cc(C(=O)CSc2nc3ccccc3o2)c1C	CHOP inhibitor 74
CC(C)(C)OC(=O)N[C@@H](Cc1ccccc1)c1nnc(SCC(=O)c2ccc(Cl)cc2)o1	CHOP inhibitor 86
COc1ccc(S(=O)(=O)Cc2ccc(C(=O)N3CCN(c4cccc(C)c4C)CC3)o2)cc1	CHOP inhibitor 71
CCc1nc2c(OCc3ccc(C#N)cc3)cccn2c1N(C)C(=O)C(C)C	none (no result: XBP1 UPR activ, TLR4-MyD88 BLA, CHOP inhibitor, CHOP UPR activ, TLR9-MyD88 block)
CCOc1nc(-c2ccccc2Cl)ccc1C#N	CHOP inhibitor 71
COc1ccc(C(=O)NNC(=O)C23CC4CC(CC(C4)C2)C3)cc1OC	none (no result: TLR4-MyD88 BLA, CHOP inhibitor)
